Bioassay records: PubChem BioAssay, several laboratories
Calb FLC: affects C. albicans growth with fluconazole; C. albicans CaCi-2 (fluconazole-resistant clinical isolate) + fluconazole, Alamar Blue growth, 48 h; growth inhibition, % (test concentration not listed); 300,000 tested, 0.57% active;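 active = growth inhibition above about 58% in most replicates, limit read from the data, passing the limit was not always enough; inconclusive = exactly half the replicates above a set limit; inactive = most replicates below a set limit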;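 also: all wells also contain fluconazole at 8 µg/ml as a sub-toxic cotreatment; 0% = median of DMSO wells and 100% = median of geldanamycin control wells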
NALP1 yeast inh: inhibitors of NALP1 inflammasome in yeast | 280,000 tested, 0.61% active | inhibition, % at 10 µM | AID 2071 | S. cerevisiae NALP1/ASC/caspase-1 growth, X-gal OD620, 72 h; in the data active = inhibition mostly above about 24%, no sharp cut-off; inactive = mostly below about 32%
Lmaj promast: Leishmania major promastigote growth inhibition; 200,000 tested, 9% active; AID 1063; Leishmania major promastigotes, resazurin fluorescence viability; inhibition, % at 10 µM; in the data active = inhibition above about 50%;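 also: promastigotes grown with compound for 44 hours at 28 °C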
NALP3 yeast inh: blocks the NALP3 inflammasome reconstituted in yeast | Yeast reconstituted NLRP3/ASC/caspase-1, beta-gal luminescence, 24 h | inhibition, % at 10 µM | 330,000 tested, 0.39% active | AID 2825;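 active = inhibition of 50% or more; inactive = inhibition below 50%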;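 also: plate controls were induced DMSO wells for no effect and uninduced yeast grown without galactose for full effect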
PolyA inhibitor: blocks polyadenylation in yeast reporter cells. 300,000 tested, 0.02% active. activity score, % at 12 µM. S. cerevisiae SKY197-pL101 polyadenylation reporter, beta-gal luminescence; efflux-impaired pdr1/pdr3 knockout yeast; score 100 = 6 SD above DMSO;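 active = lowest replicate activity score at least 50, where 100 means six control SD above control mean; inconclusive = lowest score under 50 but half or more replicates reach 50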;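 also: yeast exposed to compound for 9 h at 30 °C; higher score means more reporter readthrough which indicates perturbed polyadenylation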
T cruzi repl: T. cruzi replication inhibition; inhibition, % (no concentration beside the values); AID 1885; T. cruzi beta-gal in NIH3T3, luminescence, 90 h; 300,000 tested, 1.4% active;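 active = mean inhibition across valid replicates above about 55%, limit read from the data; inconclusive = mean below that limit but half or more replicates reach it; inactive = mean below it, under half of replicates reach it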;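 also: signal also drops with host cell toxicity which is not excluded here; 0% = plate median of DMSO wells and 100% = zero luminescence signal; higher percent means less beta-gal luminescence so fewer parasites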
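Assay system: NIH/3T3 fibroblasts plus reporter T. cruzi. Amount: NIH/3T3 cells, 5,000 per well. Buffer or medium: DMEM, 2% fetal bovine serum. Doses: compound pinned at 50 nL/well, DMSO. Schedule: ≥90 h infection period, 3 h prior cell attachment. Signal: luminescent β-galactosidase signal after 60 min lysis. Read-out: parasite load inhibition, %.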
Numbers without * were called inactive; ? = inconclusive; · = no result given. Shown is part of a subset that was picked to be rich in hits.

SMILES | Calb FLC | NALP1 yeast inh | Lmaj promast | NALP3 yeast inh | PolyA inhibitor | T cruzi repl
Cc1ccc(CN2CCC(n3nccc3NC(=O)C3CCOC3)CC2)cc1 (stereo unspecified) | -8 | -4 | · | 12 | 2 | 2
COc1cccc(NC(=O)CN(C)C(=O)C(CCSC)NC(=O)c2ccco2)c1 (stereo unspecified) | · | · | · | 14 | · | ·
Cc1nn(Cc2ccccc2Cl)c(C)c1NC(=O)CCCn1nc([N+](=O)[O-])c(Cl)c1C | 5 | 26 | 12 | 15 | 1 | 71*
O=C(COc1ccc(S(=O)(=O)NC2CCCCC2)cc1)NCCC1=CCCCC1 | -4 | 15 | 59* | 10 | 1 | 14
CCOc1cc(-c2nc(-c3ccc(C)nc3OCC)no2)cc(OCC)c1OCC | 4 | 26 | 3 | 14 | 1 | 6
O=C(COC(=O)c1ccc(NC(=O)C2CC=CCC2C(=O)O)cc1)c1ccccc1 (stereo unspecified) | -3 | -1 | · | 3 | 17 | -9
C[n+]1ccccc1/C=C1\Sc2ccccc2N1CCO | 0 | 3 | · | 19 | -6 | 10
CNc1nc(N)c([N+](=O)[O-])c(Nc2ccccc2OC)n1 | -8 | 8 | · | 31 | -17 | -16
NS(=O)(=O)c1ccc(-c2ccc(/C=C3\C(=O)Nc4ccccc43)o2)cc1 | -4 | 0 | · | 44 | -20 | 4
CCCOc1ccc(N2C(=O)CC(N(Cc3ccc(OC)cc3)C(=S)Nc3ccccc3)C2=O)cc1 (stereo unspecified) | -5 | 15 | 69* | -16 | 0 | 27
CC(NC(=O)c1cc(-c2cccnc2)nc2ccc(Br)cc12)C1CCCO1 (stereo unspecified) | 0 | 19 | · | 11 | -3 | -1
COc1cccc(C(=O)Oc2ccccc2/C=C\C(=O)c2cc3ccccc3o2)c1 | -1 | 10 | 100* | · | -4 | 16
CC(C)Oc1cccc(C(=O)C2CCCN(C(=O)CCn3cnnn3)C2)c1 (stereo unspecified) | ? | -1 | -6 | 1 | 12 | -1
Cc1cc(C(=O)CSc2nnc(N)s2)c(C)n1Cc1cccs1 | -7 | 17 | -3 | 6 | -1 | -4
CCOc1cccc(CNCc2cccnc2)c1OCc1ccccc1 | 48 | 5 | 15 | 9 | -8 | -7
O=C(CN(Cc1ccco1)C(=O)CNS(=O)(=O)c1ccc(Cl)cc1)NCc1ccco1 | 2 | 10 | · | 21 | 2 | 13
Cc1cc2c(cc1C)C(c1ccccc1Br)CC(=O)N2 (stereo unspecified) | -3 | 25 | 99* | 10 | -31 | 26
COc1ccc(C2c3ccc4ccccc4c3Oc3ncn(CCN4CCOCC4)c(=N)c32)cc1 (stereo unspecified) | 101* | 10 | 100* | 2 | 11 | 36
O=C(N/N=C/c1ccc2cccc(OCc3ccccc3)c2n1)c1ccc(Cl)cc1 | 0 | 8 | 68* | 22 | 1 | 37
COc1ccc(CN(C)C(=O)c2ccncc2)c(OC)c1 | -1 | 10 | · | 14 | -9 | -4
CSc1cccc(NC(=S)N2CCCN(Cc3ccc(F)cc3)C2)c1 | 5 | -5 | 86* | 10 | -14 | 15
Cc1cc(Cn2ccnc2)c(C)c([N+](=O)[O-])c1Cn1ccnc1 | -1 | 3 | · | -4 | 13 | 60*
COC(=O)c1ccc2c(c1)C(C)(C)C(/C=C/c1ccccc1O)=[N+]2C | 3 | 1 | 101* | 45 | -25 | 74*
CC(C)OC(=O)c1cccc(-c2ccc(C=O)o2)c1 | 54 | 41 | 88* | 30 | 22 | -14
COc1ccc(S(=O)(=O)N2CCC(C(=O)NCCC(=O)NC3CC3)CC2)cc1 | 2 | 34* | · | 17 | 11 | 0
SMILES | Calb FLC | NALP1 yeast inh | Lmaj promast | NALP3 yeast inh | PolyA inhibitor | T cruzi repl
O=C(COc1ccc(Cl)cc1)Nc1cc2c3c(c1)CC(=O)N3CCC2 | 0 | · | · | 24 | -2 | 6
CSCCC(NC(=O)c1ccc(Br)cc1)C(=O)O (stereo unspecified) | -17 | -13 | 80* | -20 | -2 | -12
Cc1ccc2nc(NC(=O)CCCc3nc4ccccc4s3)sc2c1 | 4 | 19 | 91* | 7 | ? | 3
Oc1ccc(Cl)cc1C=Nc1ccc2c3c(cccc13)CC2 | 6 | 10 | 84* | 31 | -10 | 1
CCOC(=O)c1c(-c2cccc([N+](=O)[O-])c2)cn2ccccc12 | 29 | -17 | -4 | 45 | -31 | 4
CCN1CCCC1Cn1cnc2c([nH]c3cccc(Cl)c32)c1=O (stereo unspecified) | -1 | 16 | 81* | -6 | 11 | 13
Cc1ccc2cc(CN(Cc3ccco3)C(=S)NCC3CCCO3)c(=O)[nH]c2c1 (stereo unspecified) | -13 | 10 | 12 | 15 | -23 | 15
O=C(CNc1ccccc1)N/N=C/c1c[nH]c2ccccc12 | -4 | 20 | -2 | 2 | -2 | -4
O=C(OC(C(=O)NCc1ccc(F)cc1)c1ccccc1)c1ccco1 (stereo unspecified) | 2 | 13 | · | 13 | -2 | -13
CC1=C([N+](=O)[O-])C(c2ccccc2C(F)(F)F)NC(=O)N1C (stereo unspecified) | -5 | -5 | · | 5 | -12 | -7
CCN(CC)CCCNc1nc2ccccc2c2nc(-c3ccncc3)nn12 | -30 | 8 | · | -4 | 1 | 45
O=C(CCCc1c[nH]c2ccccc12)NCC1COc2ccccc2O1 (stereo unspecified) | 2 | 7 | 55* | 3 | -2 | 2
CCOc1ccc(-c2nnn(CC(=O)NCCc3c[nH]c4ccccc34)n2)cc1 | -29 | 35 | 94* | 6 | 7 | 32
COC(=O)CNC(=O)CSc1nc(N)cc(=O)[nH]1 | -19 | 14 | -3 | 3 | 5 | -5
COc1ccc(-c2noc(CSc3nnc(Cc4ccccc4)n3-c3cccc(C)c3)n2)cc1OC | 52 | 22 | 54* | 6 | 7 | 36
CCS(=O)(=O)c1nc2ccccc2n1Cc1ccccc1Cl | 16 | -6 | 11 | -90 | ? | -10
Cc1cccc2cc(CN(Cc3cccs3)C(=S)NCC3CCCO3)c(=O)[nH]c12 (stereo unspecified) | 3 | 15 | 42 | -2 | -9 | 6
Cc1c(C#N)c(NC(=O)CCl)n(Cc2ccccc2)c1C | 97* | 1 | 90* | 3 | 1 | ?
Cc1ccc(S(=O)(=O)Nc2cc(C(C)C)c(O)cc2C)cc1 | 23 | 18 | 76* | -3 | 5 | 17
COc1ccc(CN2CCN(CCc3ccccc3)C(CCO)C2)c(O)c1 (stereo unspecified) | -14 | 6 | 87* | 6 | 7 | -14
COc1ccc2c(-c3ccccc3)cc(SC(C)C(N)=O)nc2c1 (stereo unspecified) | -20 | -8 | 81* | 3 | -1 | 5
